70 molecules from ChEMBL document CHEMBL4513216, “Probing the Open Global Health Chemical Diversity Library for Multistage-Active Starting Points for Next-Generation Antimalarials” (ACS Infect Dis, 2020) can be followed below.

The nature of this data set: Toxicity liver stage against HepG2, at 10uM. As to conditions: human, HepG2-A16-CD81EGFP cells; read-out: INHIBITION
Format: cell-based. Also on record: test concentration 10 uM, cell line HepG2-A16-CD81EGFP. Summed up: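 Uninfected HepG2-A16-CD81EGFP cells, 3 × 10^3 per well, 1536-well, plated on prespotted compound at 10 μM final, parasite-free screening media added to match infected plates; puromycin 10 μM positive, DMSO 0.5% negative; run in parallel with 48 h PbLuc assay at 37 °C, 5% CO2; viability by CellTiter-Glo luminescence, normalized to controls.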
Regarding `CCOC(=O)CNC(=O)NCc1cc(C)n(-c2ccccc2OC)c1C`, the cytotoxicity at 10 µM is 13.3%. The same measure for `CN(CCC(O)c1ccccc1)Cc1nc(-c2ccccc2)no1` (stereo not given): 7.86%.

Turning to `CC(=O)NC1CCCc2c1[nH]c1ccc(F)cc21` (stereo not given), the cytotoxicity at 10 µM is -4.41%.

On to `O=C(O)C1CCCN(C(=O)CCn2ccc3c(Cl)cccc32)C1` (stereo not given), for which the cytotoxicity at 10 µM stood at 11%. Take `CC(C)n1[nH]c(=O)c2c1NC(=O)CSC2C1CCCCC1` (stereo not given): the cytotoxicity at 10 µM is -4.56%. As for `O=C(NCCN1CCOCC1)c1ccc(-n2ccc3ccccc32)s1`, the cytotoxicity at 10 µM is -1.27%.

Regarding `CN1CCN(c2nsc(-c3cccnc3)c2C#N)CC1`, the cytotoxicity at 10 µM worked out at 0.916%.

As to `CCOC(=O)C1CCN(c2cc(C(=O)N3CCOCC3)nc(C)n2)CC1`, the cytotoxicity at 10 µM is -1.07%. The same measure for `Cc1nnc(Nc2cccc(C3CCCN(Cc4ncc[nH]4)C3)n2)s1` (stereo not given): -5.5%; for `COCCN1C(=O)CO[C@H]2CN(Cc3ccccc3Cl)C[C@@H]21`: -6.55%. As for `O=C(NCc1ccc(CN2CCCC2)cc1)NC1(CO)CCCC1`, the figure is -63.4%.

Take `O=c1oc(-c2ccc(F)cc2)nn1CC1CCOC1` (stereo not given): the cytotoxicity at 10 µM was 5.53%.

Consider `O=C(NC1CCN(C2CC2)CC1)c1cc(Cl)ccc1-n1cnnn1`, for which the cytotoxicity at 10 µM amounted to 3.43%. The same measure for `Cc1noc(C)c1CN(C)Cc1csc(-c2ncccn2)n1`: 16.5%; for `Cc1nccn1-c1ccc(C(C)NCCC(C)C)cc1` (stereo not given): 15.9%. In the case of `Cc1c(NC(C)C(C)C)cccc1C(=O)NCc1ccnn1C` (stereo not given), the cytotoxicity at 10 µM amounted to 57.6%. As for `Fc1ccc(CNCc2nnc3n2CC(C(F)(F)F)CC3)cc1` (stereo not given), the figure is 6.71%. The same measure for `CNS(=O)(=O)c1cccc(C(C)NCc2ccc(C)c(C)c2)c1` (stereo not given): 3.92%.

Take `CN(Cc1ccco1)Cc1ccccc1CNC(=O)c1cnccn1`: the cytotoxicity at 10 µM turned out to be 17.1%.

Regarding `CN(C)CCN(Cc1ccc(C(F)(F)F)cc1)C(=O)c1cc[nH]n1`, the cytotoxicity at 10 µM was 3.95%. The same measure for `NS(=O)(=O)N1CCc2ccc(NC(=O)CC(F)(F)F)cc21`: 6.15%.

`Cc1cc(=O)n2ncnc2n1CC(O)c1ccccc1` (stereo not given): the cytotoxicity at 10 µM was -7.82%.

Consider `CN1CCN(S(=O)(=O)c2cccc(C#N)c2)c2ccc(F)cc21`, for which the cytotoxicity at 10 µM worked out at 2.98%. The same measure for `OCc1cc2ccccc2nc1NC1CC=CC1`: -56%; for `O=C1CCc2cc(S(=O)(=O)NC(=O)c3ccc4c(c3)COC4)ccc2N1`: 4.82%; for `Clc1cc(Cl)cc(OCCN2CCC(n3cncn3)CC2)c1`: 10.8%. Turning to `N#Cc1c(Cl)nsc1NCCCN1C(=O)COc2ccccc21`, the cytotoxicity at 10 µM turned out to be 22.2%. As to `C=C(C)COCCNC(=O)Nc1cccc(Cn2nc(C)nc2C)c1`, the cytotoxicity at 10 µM turned out to be 7.64%. Consider `Cc1nn(C)c(Oc2cccc(F)c2)c1NC(=O)C1CCOCC1`, for which the cytotoxicity at 10 µM is -3.91%. Take `CCN(CC)c1ccc(CNS(=O)(=O)C2CCOCC2)cc1F`: the cytotoxicity at 10 µM was -13.4%. In the case of `COC1COC2(CCN(C(=O)c3ccccc3F)CC2)C1` (stereo not given), the cytotoxicity at 10 µM was -92.4%. The same measure for `Cc1occc1C(=O)N1C[C@@H]2CCCO[C@@H]2[C@H](NC(=O)CC2CC2)C1`: -102%; for `Cc1cccc(-c2nnn3c2COC(CNC(=O)N2CCCC2)C3)c1` (stereo not given): -94.5%. `Cc1nc(C(=O)N2CC[C@@]3(C[C@@H](NS(C)(=O)=O)CCO3)C2)cs1`: the cytotoxicity at 10 µM was -66%. As to `CO[C@@H]1CCN(Cc2cccs2)[C@H]1Cc1ccncc1`, the cytotoxicity at 10 µM is -73.4%. As for `CCC(CC)CN1CCC2(CCCN(c3ncccn3)C2)C1` (stereo not given), the cytotoxicity at 10 µM is -83.5%. As for `O=C(c1ccsc1)N1CCc2ncc(Cn3cncn3)n2CC1`, the figure is -78%; as for `NC(=O)c1ccc(-n2ccnc2-c2cccc(O)c2)cc1N1CCCC1`, 15.8%. As for `CCc1nc(C)c(C(=O)N2C[C@@H](C(=O)O)[C@H](C3CC3)C2)s1`, the cytotoxicity at 10 µM amounted to 3.41%. As for `CCN(Cc1ccncc1)C1CCCN(Cc2ccc(F)cc2Cl)C1` (stereo not given), the figure is 7.94%. Take `Cn1ccnc1C1CCN(S(=O)(=O)c2ccc3[nH]c(=O)[nH]c3c2)CC1`: the cytotoxicity at 10 µM worked out at 4.82%. Take `CCc1nc(CNc2nc3c(s2)c(C)nn3C)cs1`: the cytotoxicity at 10 µM was -72%. The same measure for `C/C=C(\C)CN1C[C@H](NC(=O)CCOC)[C@@H](c2ccc(C)o2)C1`: 7.06%. As for `Cc1c(C(C)NCC2CCCC2)cnn1-c1ccc(F)cc1F` (stereo not given), the figure is 9%; as for `CN(C)c1ccc(C(=O)NCCCc2ccccn2)cn1`, -54%. As for `Cc1csc2c(N3CCNC(C(=O)Nc4ccc(F)cc4)C3)ncnc12` (stereo not given), the figure is 12.7%; as for `COc1cccc2c1OCC(NCc1cnn(-c3ccccc3)c1)C2` (stereo not given), -0.517%. On to `CC(C)n1cc(C(=O)N2CCN(c3cccc(C(F)(F)F)c3)CC2)cn1`, for which the cytotoxicity at 10 µM came to 5.37%. As for `CN(C)Cc1ccc(C(=O)N2CCCC(COc3ccc(F)cc3)C2)o1` (stereo not given), the figure is -12.9%; as for `Cn1ccnc1-c1cnn(CC(=O)Nc2ccnn2C)c1`, -10.1%; as for `CN1CCCCCC1C(=O)N1CCN(c2ccccc2C#N)CC1` (stereo not given), -7.17%.

Consider `CCn1nc(C)c(CN2CCCC(c3ccc(C(=O)O)cc3)C2)c1C` (stereo not given), for which the cytotoxicity at 10 µM was -8.56%. For `Cc1nccc(N[C@H]2CN(C(=O)CN3CCCC3=O)C[C@@H]2C(C)C)n1`, the cytotoxicity at 10 µM is -2.14%. As for `CCc1cc(N2CCC(NC3CN4CCC3CC4)CC2)nc(N(C)C)n1` (stereo not given), the figure is -2.12%. With `Cc1cccc(C(=O)Nc2ccc(OC3CCN(C)CC3)cc2)c1`, the cytotoxicity at 10 µM was -26.1%.

On to `CC(=O)N1CCCN(C(=O)c2ccc(=O)n(C)c2)c2ccccc21`, for which the cytotoxicity at 10 µM is -10.4%.

Take `CN1CCOC(CN(C(=O)CCc2cnn(C)c2)c2nccs2)C1` (stereo not given): the cytotoxicity at 10 µM is -10.2%.

In the case of `Nc1cc2c(nn1)CCN(C(=O)CCC1CCCCC1)C2`, the cytotoxicity at 10 µM was 6.5%. As to `CCc1nc(CC(=O)N2CCCCC2Cn2cccn2)cs1` (stereo not given), the cytotoxicity at 10 µM is -17.6%. As for `CC(NC(=O)NCCCN(C)S(C)(=O)=O)c1ccc(Cl)cc1` (stereo not given), the figure is -2.24%; as for `O=C(c1ccc(Cl)o1)N1CCCC(c2cc(C(F)(F)F)[nH]n2)C1` (stereo not given), 2.14%. Consider `CNC(=O)C1CCN(C(=O)CCn2cccn2)CC1`, for which the cytotoxicity at 10 µM was -3.76%.

Regarding `CN(Cc1ccco1)C[C@H]1OC[C@@H]2CCN(Cc3ccsc3)C[C@@H]21`, the cytotoxicity at 10 µM was -3.2%. For the molecule `CCOC1COC2(CCN(C(=O)c3cccc(C)n3)CC2)C1` (stereo not given), the cytotoxicity at 10 µM was determined as 6.24%. The same measure for `COc1cccc([C@H]2CN(C(C)=O)[C@@H]3CCN(Cc4ccsc4)C[C@H]23)c1`: -9.19%; for `COc1ccc(CNc2c(C)nn(C(C)C)c2C)cc1OC`: -38.5%. The same measure for `CC1CCN(C(=O)[C@@H]2CC[C@@H]3[C@@H](CCN3c3ncc(F)cn3)O2)CC1`: -0.359%.

Regarding `c1cc(CN2CCO[C@H]3[C@H](OCC4CCCC4)CC[C@@H]32)ccn1`, the cytotoxicity at 10 µM was 13.9%. The same measure for `CN(C)C1CCN(C(=O)c2cc(-c3ccn(C)n3)n3ccccc23)CC1`: -117%; for `CCc1ncc(CN2C[C@@H]3CC[C@H]2CN(C(=O)C2CCC2)C3)cn1`: 4.96%.
